Laboratory results: publication PMC3013634 (FEMS microbiology letters, 2009)

Molecular target: T1, sPBP 6 (Escherichia coli, UniProt P08506)
T1 sequence (P08506 28-388 limits assumed): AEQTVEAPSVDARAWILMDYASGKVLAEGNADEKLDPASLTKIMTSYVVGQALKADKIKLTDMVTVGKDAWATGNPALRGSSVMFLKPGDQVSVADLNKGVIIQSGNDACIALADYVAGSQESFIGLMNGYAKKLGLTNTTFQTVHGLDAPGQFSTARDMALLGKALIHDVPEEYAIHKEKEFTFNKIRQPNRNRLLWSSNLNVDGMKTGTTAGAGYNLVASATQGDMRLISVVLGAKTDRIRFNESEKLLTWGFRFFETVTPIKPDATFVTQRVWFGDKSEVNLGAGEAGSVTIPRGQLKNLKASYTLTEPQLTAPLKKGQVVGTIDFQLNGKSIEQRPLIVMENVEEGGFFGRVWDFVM
Test: acylation rate, fluorescent labelling, SDS-PAGE densitometry
Type: binding
Settings: covalent; labelled compound; active-site serine acylation; 25-100 μM, 30-120 s
How it was run: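 Enzyme (250 μg) was incubated with BOCILLIN FL at 25, 50 or 100 μM for 30–120 s, then run on 12% SDS-PAGE and fluorescence-scanned (488/526 nm). Pseudo-first-order ka came from bound density relative to saturation, and k2/K from the slope of ka versus concentration.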

Cc1cc(C)n2c1C=C1C=CC(CCC(=O)Nc3ccc(OCC(=O)N[C@@H]4C(=O)N5[C@@H]4SC(C)(C)[C@@H]5C(=O)[O-])cc3)=[N+]1[B-]2(F)F.[Na+] [BOCILLIN FL]
k2/K / M^-1 s^-1: 1900 ± 65.5 M⁻¹ s⁻¹
